Laboratory results published in paper PMC4615699 (Cell, 2015).
Each block holds one molecule with its values, some of them ahead of it.

Assays:
NUCB1 = target: T1, NUCB1 (Homo sapiens, UniProt Q02818); format: binding; conditions: AEA-DA 5.0 μM; lipids 20×
T1 sequence (Q02818 27-461): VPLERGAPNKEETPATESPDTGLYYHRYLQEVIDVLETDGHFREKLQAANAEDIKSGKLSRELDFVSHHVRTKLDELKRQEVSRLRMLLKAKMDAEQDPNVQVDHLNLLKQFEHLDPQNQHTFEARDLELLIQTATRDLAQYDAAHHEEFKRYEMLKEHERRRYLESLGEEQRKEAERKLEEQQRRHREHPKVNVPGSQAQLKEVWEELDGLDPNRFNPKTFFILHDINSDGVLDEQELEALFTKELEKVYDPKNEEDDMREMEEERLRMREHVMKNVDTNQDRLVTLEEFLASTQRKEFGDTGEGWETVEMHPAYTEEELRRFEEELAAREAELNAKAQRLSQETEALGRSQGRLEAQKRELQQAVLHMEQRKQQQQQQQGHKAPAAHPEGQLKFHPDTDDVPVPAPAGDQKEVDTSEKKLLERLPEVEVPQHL
In short: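 Performed in vitro in lysates of NUCB1-transfected HEK293T cells, with AEA-DA probe and lipid competitors. Labeled proteomes (1.0 mg/mL) were CuAAC-conjugated to rhodamine-azide for 1 h at room temperature, quenched in SDS loading buffer, separated on 10% SDS-PAGE and detected by in-gel fluorescence.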

PTGR2 = PTGR2 (Mus musculus, UniProt Q8VDQ1); assay: In situ AEA-DA competition with lipid competitor AEA, PTGR2; format: cell-based; conditions: competitor 200 μM
DHRS1 = DHRS1 (Mus musculus, UniProt Q99L04); assay: In situ AEA-DA competition with lipid competitor AEA, DHRS1; format: cell-based; conditions: competitor 200 μM
[1] = target: T2, recombinant, purified human NUCB1 (hNUCB1) (Homo sapiens, UniProt Q02818); assay: NUCB1 FluoPol assay with Fl-AEA probe; format: binding; conditions: concentration-dependent; Fl-AEA 0.5 μM, NUCB1 1.0 μM
T2 sequence (Q02818 27-461): T1 sequence (Q02818 27-461)
In short: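 Fluorescence polarization readout using purified recombinant human NUCB1 and fluorescent arachidonoyl probe Fl-AEA. Lipid competitors were titrated for concentration-dependent loss of polarization signal. Mean ± SD from at least three independent experiments.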

ABCB1B = ABCB1B (Mus musculus, UniProt P06795); assay: In situ drug profiling with lipid probes, ABCB1B in Neuro2a cells; format: cell-based
ferrochelatase (FECH) = ferrochelatase (FECH) (Mus musculus, UniProt P22315); assay: In situ drug profiling with lipid probes, FECH; format: cell-based
TMEM97 = TMEM97 (Mus musculus, UniProt Q8VD00); assay: In situ drug profiling with lipid probes, TMEM97; format: cell-based
[2] = target: recombinantly expressed TMEM97 (Homo sapiens, UniProt Q5BJF2); format: cell-based; conditions: transfected HEK293T cells
In short: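 Transfected HEK293T cells (2.5 × 10^6 per 6-cm plate, grown 18-24 h) were washed in DPBS. They then received AEA-DA plus competitor or vehicle in serum-free media for 30 min at 37 °C, followed by 365 nm UV for 10 min at 4 °C. Lysates at 1.0 mg/mL were clicked to rhodamine-azide (TBTA, CuSO4, TCEP; 1 h, room temperature), resolved by 10% SDS-PAGE and read by in-gel fluorescence scanning.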

PTGS1 = PTGS1 (Mus musculus, UniProt P22437); assay: In situ competitive SILAC profiling of A-DA labeling, PTGS1 in Neuro2a cells; format: cell-based; conditions: drug 25 μM, A-DA 5 μM, 30 min
Neuro2a cells = assay: Targeted metabolite; format: cell-based, mouse
In short: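 Neuro2a cells were treated with test compound (10 μM) or DMSO for 6 h. Fatty acid amides (NAEs, NATs) were quantified by targeted MRM mass spectrometry. Mean ± SEM, n = 3-4 per group, compared against DMSO-treated cells.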

[3] = system: other AEA-DA-modified proteins; assay: Gel-based AEA-DA labeling of other proteins in HEK293T cell lysates; format: binding, human; conditions: NENF-transfected HEK293T lysates
NENF = NENF (Homo sapiens, UniProt Q9UMX5); format: binding; conditions: competitors 1–100 μM; NENF-transfected HEK293T lysates
NAMPT = NAMPT (Mus musculus, UniProt Q99KQ4); conditions: 25 μM, AEA-DA 5 μM, Neuro2a
[4] = system: A549 cells treated with PMA; assay: PMA-stimulated prostaglandin production in A549 cells; format: cell-based, human
EBP = EBP (Mus musculus, UniProt P70245); assay: In situ drug profiling with lipid probes, EBP; format: cell-based; conditions: 5 μM drug
LSS = LSS (Homo sapiens, UniProt P48449); assay: In situ drug profiling with lipid probes, LSS; format: cell-based; conditions: 5 μM drug
Sequence of LSS (P48449 whole entry): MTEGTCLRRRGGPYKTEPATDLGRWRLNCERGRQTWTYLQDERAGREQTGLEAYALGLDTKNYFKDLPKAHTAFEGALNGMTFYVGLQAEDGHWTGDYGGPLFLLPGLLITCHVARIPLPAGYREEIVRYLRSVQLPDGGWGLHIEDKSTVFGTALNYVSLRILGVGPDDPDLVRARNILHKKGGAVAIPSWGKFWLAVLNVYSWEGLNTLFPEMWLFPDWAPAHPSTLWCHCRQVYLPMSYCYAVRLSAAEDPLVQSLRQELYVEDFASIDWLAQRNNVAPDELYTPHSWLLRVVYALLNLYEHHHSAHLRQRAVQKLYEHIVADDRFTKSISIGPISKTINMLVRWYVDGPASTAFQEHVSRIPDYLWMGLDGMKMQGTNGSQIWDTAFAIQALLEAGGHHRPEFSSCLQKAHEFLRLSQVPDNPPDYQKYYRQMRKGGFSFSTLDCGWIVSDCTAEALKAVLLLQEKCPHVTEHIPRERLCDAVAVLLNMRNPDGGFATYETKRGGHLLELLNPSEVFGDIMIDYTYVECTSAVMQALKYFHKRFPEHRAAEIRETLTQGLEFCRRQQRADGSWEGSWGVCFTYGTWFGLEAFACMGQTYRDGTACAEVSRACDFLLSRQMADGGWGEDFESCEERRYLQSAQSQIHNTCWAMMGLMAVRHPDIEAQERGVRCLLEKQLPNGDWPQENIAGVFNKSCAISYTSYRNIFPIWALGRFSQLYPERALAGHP

Sequence of ABCB1B (P06795 whole entry): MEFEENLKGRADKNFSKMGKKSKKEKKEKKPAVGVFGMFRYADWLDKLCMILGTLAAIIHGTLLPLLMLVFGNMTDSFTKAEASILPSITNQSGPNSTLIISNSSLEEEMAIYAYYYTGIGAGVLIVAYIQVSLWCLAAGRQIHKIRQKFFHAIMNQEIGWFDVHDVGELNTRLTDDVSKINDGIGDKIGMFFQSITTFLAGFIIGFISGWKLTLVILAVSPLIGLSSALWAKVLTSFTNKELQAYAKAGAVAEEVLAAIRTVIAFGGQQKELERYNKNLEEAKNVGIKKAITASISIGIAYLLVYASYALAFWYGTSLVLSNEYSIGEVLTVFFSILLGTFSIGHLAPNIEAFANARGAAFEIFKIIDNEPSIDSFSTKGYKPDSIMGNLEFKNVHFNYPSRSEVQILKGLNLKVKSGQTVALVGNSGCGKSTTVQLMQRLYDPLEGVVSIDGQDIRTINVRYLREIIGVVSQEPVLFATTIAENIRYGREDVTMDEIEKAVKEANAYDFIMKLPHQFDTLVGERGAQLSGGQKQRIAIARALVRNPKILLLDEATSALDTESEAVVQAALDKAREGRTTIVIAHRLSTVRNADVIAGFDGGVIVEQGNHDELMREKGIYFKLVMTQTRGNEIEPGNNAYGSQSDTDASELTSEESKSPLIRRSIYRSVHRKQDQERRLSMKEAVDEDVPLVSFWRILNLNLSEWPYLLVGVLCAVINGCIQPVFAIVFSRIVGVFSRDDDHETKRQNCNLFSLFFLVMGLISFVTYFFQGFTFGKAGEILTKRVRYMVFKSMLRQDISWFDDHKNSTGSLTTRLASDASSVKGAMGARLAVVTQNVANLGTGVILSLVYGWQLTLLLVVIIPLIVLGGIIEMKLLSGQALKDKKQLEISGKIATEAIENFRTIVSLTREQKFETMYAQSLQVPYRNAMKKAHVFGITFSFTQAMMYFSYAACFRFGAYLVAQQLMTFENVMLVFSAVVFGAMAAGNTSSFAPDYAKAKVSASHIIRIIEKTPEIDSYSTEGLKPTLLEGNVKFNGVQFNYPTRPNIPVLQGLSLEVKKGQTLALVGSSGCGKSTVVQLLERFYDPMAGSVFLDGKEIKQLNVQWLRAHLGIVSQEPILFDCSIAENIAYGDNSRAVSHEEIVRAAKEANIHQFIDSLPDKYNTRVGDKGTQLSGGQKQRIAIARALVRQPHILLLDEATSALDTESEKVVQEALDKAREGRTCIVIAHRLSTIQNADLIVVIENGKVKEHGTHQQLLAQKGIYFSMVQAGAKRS
Sequence of recombinantly expressed TMEM97 (Q5BJF2 whole entry): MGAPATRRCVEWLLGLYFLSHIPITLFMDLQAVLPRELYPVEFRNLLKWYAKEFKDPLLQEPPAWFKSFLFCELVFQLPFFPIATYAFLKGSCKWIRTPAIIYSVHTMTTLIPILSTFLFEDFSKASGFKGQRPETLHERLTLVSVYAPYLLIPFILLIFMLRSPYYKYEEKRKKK
Sequence of TMEM97 (Q8VD00 whole entry): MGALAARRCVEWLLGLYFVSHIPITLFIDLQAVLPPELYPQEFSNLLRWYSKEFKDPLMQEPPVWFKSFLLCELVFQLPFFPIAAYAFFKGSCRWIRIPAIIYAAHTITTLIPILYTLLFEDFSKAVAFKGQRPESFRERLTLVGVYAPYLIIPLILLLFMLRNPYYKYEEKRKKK
Sequence of PTGS1 (P22437 27-602): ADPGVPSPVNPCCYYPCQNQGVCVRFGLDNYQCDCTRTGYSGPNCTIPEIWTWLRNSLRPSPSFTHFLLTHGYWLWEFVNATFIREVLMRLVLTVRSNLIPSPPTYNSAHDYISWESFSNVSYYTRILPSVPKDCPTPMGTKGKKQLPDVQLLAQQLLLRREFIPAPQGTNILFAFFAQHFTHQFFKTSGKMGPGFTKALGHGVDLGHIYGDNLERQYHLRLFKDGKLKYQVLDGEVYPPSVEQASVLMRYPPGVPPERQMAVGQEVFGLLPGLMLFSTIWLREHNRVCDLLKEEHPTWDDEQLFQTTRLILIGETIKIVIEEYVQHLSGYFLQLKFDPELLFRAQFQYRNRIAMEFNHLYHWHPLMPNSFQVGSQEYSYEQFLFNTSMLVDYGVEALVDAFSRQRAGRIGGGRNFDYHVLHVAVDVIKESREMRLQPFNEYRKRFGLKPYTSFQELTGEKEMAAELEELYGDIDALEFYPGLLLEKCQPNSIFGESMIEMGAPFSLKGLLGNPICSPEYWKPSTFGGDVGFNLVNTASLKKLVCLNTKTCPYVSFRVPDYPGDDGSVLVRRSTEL
Sequence of NENF (Q9UMX5 32-172, species assumed): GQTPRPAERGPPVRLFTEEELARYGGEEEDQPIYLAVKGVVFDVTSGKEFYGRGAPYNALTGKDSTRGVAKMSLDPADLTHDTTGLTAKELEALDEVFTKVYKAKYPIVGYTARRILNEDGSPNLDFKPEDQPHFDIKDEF
Sequence of PTGR2 (Q8VDQ1 whole entry): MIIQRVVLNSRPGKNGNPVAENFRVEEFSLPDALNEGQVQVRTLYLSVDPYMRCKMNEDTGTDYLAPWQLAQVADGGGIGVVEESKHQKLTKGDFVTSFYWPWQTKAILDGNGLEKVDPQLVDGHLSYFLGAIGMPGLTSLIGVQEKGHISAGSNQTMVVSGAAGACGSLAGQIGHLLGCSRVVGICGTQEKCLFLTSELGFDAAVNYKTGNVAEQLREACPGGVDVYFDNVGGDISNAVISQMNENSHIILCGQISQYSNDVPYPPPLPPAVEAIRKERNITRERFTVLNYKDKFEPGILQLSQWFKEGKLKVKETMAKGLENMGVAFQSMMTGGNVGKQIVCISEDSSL
Sequence of ferrochelatase (FECH) (P22315 54-422): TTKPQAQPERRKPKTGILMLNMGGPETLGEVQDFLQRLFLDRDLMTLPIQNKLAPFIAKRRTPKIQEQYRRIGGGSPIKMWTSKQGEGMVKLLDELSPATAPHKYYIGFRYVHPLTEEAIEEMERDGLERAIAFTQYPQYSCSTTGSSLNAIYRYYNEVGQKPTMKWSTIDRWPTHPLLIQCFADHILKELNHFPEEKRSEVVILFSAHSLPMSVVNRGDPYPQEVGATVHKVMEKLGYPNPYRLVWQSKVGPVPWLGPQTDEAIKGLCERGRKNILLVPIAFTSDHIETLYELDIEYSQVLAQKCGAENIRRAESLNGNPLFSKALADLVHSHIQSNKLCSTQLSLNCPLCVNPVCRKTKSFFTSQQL
Sequence of EBP (P70245 whole entry): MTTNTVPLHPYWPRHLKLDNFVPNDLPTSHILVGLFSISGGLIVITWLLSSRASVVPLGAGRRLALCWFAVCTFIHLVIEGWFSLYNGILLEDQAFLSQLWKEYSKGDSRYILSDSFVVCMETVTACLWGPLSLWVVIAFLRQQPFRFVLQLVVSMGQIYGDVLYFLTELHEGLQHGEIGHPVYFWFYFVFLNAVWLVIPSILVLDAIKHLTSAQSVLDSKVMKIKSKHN
Sequence of DHRS1 (Q99L04 whole entry): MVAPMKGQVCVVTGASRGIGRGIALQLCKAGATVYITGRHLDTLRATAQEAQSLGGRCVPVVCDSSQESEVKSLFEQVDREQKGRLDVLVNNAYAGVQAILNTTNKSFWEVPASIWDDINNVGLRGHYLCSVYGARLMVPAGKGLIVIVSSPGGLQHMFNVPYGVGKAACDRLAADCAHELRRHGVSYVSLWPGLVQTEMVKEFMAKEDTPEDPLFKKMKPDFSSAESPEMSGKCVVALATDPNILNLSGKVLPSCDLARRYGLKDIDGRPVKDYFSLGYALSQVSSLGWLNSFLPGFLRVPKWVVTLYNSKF
Sequence of NAMPT (Q99KQ4 whole entry): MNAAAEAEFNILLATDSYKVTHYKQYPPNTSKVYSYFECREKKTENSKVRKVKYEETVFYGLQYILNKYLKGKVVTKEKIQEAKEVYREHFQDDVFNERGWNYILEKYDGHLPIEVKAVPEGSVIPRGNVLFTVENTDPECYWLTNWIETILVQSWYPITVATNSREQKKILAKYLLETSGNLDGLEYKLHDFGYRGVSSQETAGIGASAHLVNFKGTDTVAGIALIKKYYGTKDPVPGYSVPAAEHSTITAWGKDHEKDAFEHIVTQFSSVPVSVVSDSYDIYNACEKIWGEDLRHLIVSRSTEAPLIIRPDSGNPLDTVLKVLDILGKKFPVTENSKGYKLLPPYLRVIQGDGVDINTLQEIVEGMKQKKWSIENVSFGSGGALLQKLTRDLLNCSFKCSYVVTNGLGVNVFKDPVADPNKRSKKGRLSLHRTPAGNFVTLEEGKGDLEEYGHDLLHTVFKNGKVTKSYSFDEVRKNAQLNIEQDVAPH

SMILES: CCCCC/C=C\C/C=C\C/C=C\C/C=C\CCCC(=O)NCCO [AEA, N-arachidonoyl ethanolamine]
blockade of AEA-DA probe labeling of recombinant NUCB1 by lipids (NUCB1): preferentially blocked | competition of PTGR2 probe labeling (PTGR2): competed | competition of DHRS1 probe labeling (DHRS1): competed | suppression of the NUCB1-FluoPol signal by lipids [1]: Concentration-dependent suppression

SMILES: CC(C(=O)O)c1ccc(-c2ccccc2)c(F)c1 (racemic) [(±)-flurbiprofen]
competition of A-DA labeling of PTGS1 (PTGS1): competitively blocked

SMILES: O=C(Nc1cccnn1)N1CCC(=Cc2cccc(Oc3ccc(C(F)(F)F)cn3)c2)CC1 [PF-7845]
cellular concentrations of NAEs and NATs (Neuro2a cells): elevated

SMILES: C=CC1=C(C)c2cc3[n-]c(cc4[n-]c(cc5nc(cc1n2)C(C)=C5C=C)c(C)c4CCC(=O)O)c(CCC(=O)O)c3C.[Cl-].[Fe+3] [hemin]
effect on other AEA-DA-modified proteins detected by SDS-PAGE [3]: unaffected | competition of AEA-DA probe labeling of recombinant NENF (NENF): inhibited

Now from value to molecule, other results behind:

concentration blocking arachidonoyl probe labeling of ABCB1B (as low as) (ABCB1B): ≤ 0.5 µM | concentration blocking arachidonoyl probe labeling of FECH (as low as) (ferrochelatase (FECH)): ≤ 0.5 µM | concentration blocking arachidonoyl probe labeling of TMEM97 (as low as) (TMEM97): ≤ 0.5 µM | blockade of AEA-DA probe labeling of recombinant TMEM97 [2]: block
SMILES: COc1cc2c(cc1OC)CN(CCc1ccc(NC(=O)c3cccc4c(=O)c5cccc(OC)c5[nH]c34)cc1)CC2 [elacridar]

competition of probe-labeling of ABCB1B (ABCB1B; 25 μM, AEA-DA 5 μM, Neuro2a): competed | competition of probe-labeling of NAMPT (NAMPT): competed
SMILES: O=C(/C=C/c1cccnc1)NCCCCC1CCN(C(=O)c2ccccc2)CC1 [FK-866]
PMA-stimulated generation of PGE2 [4]: no effect | PMA-stimulated generation of TXB2 [4]: complete suppression

competition of TMEM97 (TMEM97; 5 μM drug): prominent off-targets | blockade of AEA-DA probe labeling of recombinant TMEM97 [2]: block | competition of EBP (EBP): prominent off-targets | competition of LSS (LSS): fully competed
SMILES: C=CCN(C)CCCCCCOc1ccc(C(=O)c2ccc(Br)cc2)c(F)c1 [Ro 48-8071]
